# Test results taken from ChEMBL document CHEMBL1926569, “Novel (E)-1-(4-methyl-2-(alkylamino)thiazol-5-yl)-3-arylprop-2-en-1-ones as potent antimicrobial agents” (2011).
# Experiments:
# Staphylococcus aureus [1] = test: Antibacterial activity against Staphylococcus aureus ATCC 6538 after 24 hrs by microdilution method; assay type: functional; settings: ATCC 6538, 24 h
# Method in brief: (§1)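 Broth microdilution in 96-well plates. Bacterial suspensions were adjusted in sterile saline to 1.0 × 10⁵ CFU/ml, prepared daily and kept at 4 °C. Compound was added to LB broth with 1.0 × 10⁴ CFU per well and shaken at 160 rpm for 24 h at […] (so in the source). MIC is the lowest concentration with no visible growth under a binocular microscope. OD655 was also read. Duplicate, repeated three times.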
# Bacillus cereus [2] = test: Antibacterial activity against clinical isolate of Bacillus cereus after 24 hrs by microdilution method; assay type: functional; method in brief: as §1
# Micrococcus flavus [3] = test: Antibacterial activity against Micrococcus flavus ATCC 10240 after 24 hrs by microdilution method; assay type: functional; settings: ATCC 10240, 24 h; method in brief: as §1
# Listeria monocytogenes [4] = test: Antibacterial activity against Listeria monocytogenes NCTC 7973 after 24 hrs by microdilution method; assay type: functional; settings: NCTC 7973, 24 h; method in brief: as §1
# Pseudomonas aeruginosa [5] = test: Antibacterial activity against Pseudomonas aeruginosa ATCC 27853 after 24 hrs by microdilution method; assay type: functional; settings: ATCC 27853, 24 h; method in brief: as §1
# Salmonella typhimurium [6] = test: Antibacterial activity against Salmonella Typhimurium ATCC 13311 after 24 hrs by microdilution method; assay type: functional, Salmonella enterica subsp. enterica serovar Typhimurium; settings: Salmonella enterica, ATCC 13311, 24 h; method in brief: as §1
# Escherichia coli [7] = test: Antibacterial activity against Escherichia coli ATCC 35210 after 24 hrs by microdilution method; assay type: functional; settings: ATCC 35210, 24 h; method in brief: as §1
# Enterococcus faecalis [8] = test: Antibacterial activity against Enterococcus faecalis isolated from human after 24 hrs by microdilution method; assay type: functional; method in brief: as §1
# Staphylococcus aureus [9] = test: Antibacterial activity against Staphylococcus aureus ATCC 6538 incubated for 24 hrs followed by serial sub-cultivation for 24 hrs by microdilution method; assay type: functional; settings: ATCC 6538, 24 h
# Method in brief: (§2)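 MBC: after the 24 h LB broth microdilution (1.0 × 10⁴ CFU per well, 160 rpm), wells were serially sub-cultured into fresh broth plates and incubated a further 24 h. MBC is the lowest concentration with no visible growth, taken as 99.5% killing of the original inoculum. Duplicate, repeated three times.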
# Bacillus cereus [10] = test: Antibacterial activity against clinical isolate of Bacillus cereus incubated for 24 hrs followed by serial sub-cultivation for 24 hrs by microdilution; assay type: functional; method in brief: as §2
# Micrococcus flavus [11] = test: Antibacterial activity against Micrococcus flavus ATCC 10240 incubated for 24 hrs followed by serial sub-cultivation for 24 hrs by microdilution; assay type: functional; settings: ATCC 10240, 24 h; method in brief: as §2
# Listeria monocytogenes [12] = test: Antibacterial activity against Listeria monocytogenes NCTC 7973 incubated for 24 hrs followed by serial sub-cultivation for 24 hrs by microdilution; assay type: functional; settings: NCTC 7973, 24 h; method in brief: as §2
# Pseudomonas aeruginosa [13] = test: Antibacterial activity against Pseudomonas aeruginosa ATCC 27853 incubated for 24 hrs followed by serial sub-cultivation for 24 hrs by microdilution; assay type: functional; settings: ATCC 27853, 24 h; method in brief: as §2
# Salmonella typhimurium [14] = test: Antibacterial activity against Salmonella Typhimurium ATCC 13311 incubated for 24 hrs followed by serial sub-cultivation for 24 hrs by microdilution; assay type: functional, Salmonella enterica subsp. enterica serovar Typhimurium; settings: Salmonella enterica, ATCC 13311, 24 h; method in brief: as §2
# Escherichia coli [15] = test: Antibacterial activity against Escherichia coli ATCC 35210 incubated for 24 hrs followed by serial sub-cultivation for 24 hrs by microdilution; assay type: functional; settings: ATCC 35210, 24 h; method in brief: as §2
# Enterococcus faecalis [16] = test: Antibacterial activity against Enterococcus faecalis isolated from human incubated for 24 hrs followed by serial sub-cultivation for 24 hrs by microdilution; assay type: functional; method in brief: as §2
# Aspergillus ochraceus [17] = test: Antifungal activity against Aspergillus ochraceus ATCC 12066 after 72 hrs by serial dilution technique; assay type: functional; settings: ATCC 12066, 72 h
# Method in brief: (§3)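 Modified microdilution in 96-well plates. Fungi were kept on malt agar at 4 °C. Spores were washed off in sterile 0.85% saline with 0.1% Tween 80. Compounds were dissolved at 1 mg/ml in 5% DMSO with 0.1% Tween 80 and added to malt broth with inoculum. Plates were shaken at 160 rpm for 72 h at 28 °C. Duplicate, repeated three times.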
# Aspergillus niger [18] = test: Antifungal activity against Aspergillus niger ATCC 6275 after 72 hrs by serial dilution technique; assay type: functional; settings: ATCC 6275, 72 h; method in brief: as §3
# Aspergillus flavus [19] = test: Antifungal activity against Aspergillus flavus ATCC 9643 after 72 hrs by serial dilution technique; assay type: functional; settings: ATCC 9643, 72 h; method in brief: as §3
# Talaromyces funiculosus [20] = test: Antifungal activity against Penicillium funiculosum ATCC 36839 after 72 hrs by serial dilution technique; assay type: functional; settings: ATCC 36839, 72 h; method in brief: as §3
# Penicillium ochrochloron [21] = test: Antifungal activity against Penicillium ochrochloron ATCC 9112 after 72 hrs by serial dilution technique; assay type: functional; settings: ATCC 9112, 72 h; method in brief: as §3
# Trichoderma viride [22] = test: Antifungal activity against Trichoderma viride IAM 5061 after 72 hrs by serial dilution technique; assay type: functional; settings: IAM 5061, 72 h; method in brief: as §3
# Candida albicans [23] = test: Antifungal activity against Candida albicans isolated from human after 72 hrs by serial dilution technique; assay type: functional; method in brief: as §3
# Aspergillus ochraceus [24] = test: Antifungal activity against Aspergillus ochraceus ATCC 12066 incubated for 72 hrs followed by serial sub-cultivation for 72 hrs by serial dilution technique; assay type: functional; settings: ATCC 12066, 72 h
# Method in brief: (§4)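 MFC: material from 72 h malt broth microdilution wells was serially sub-cultured into fresh broth plates and incubated a further 72 h at 28 °C. Fungicidal concentration is taken from growth after sub-culture. Duplicate, repeated three times.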
# Aspergillus fumigatus [25] = test: Antifungal activity against Aspergillus fumigatus isolated from human incubated for 72 hrs followed by serial sub-cultivation for 72 hrs by serial dilution technique; assay type: functional; method in brief: as §4
# Aspergillus niger [26] = test: Antifungal activity against Aspergillus niger ATCC 6275 incubated for 72 hrs followed by serial sub-cultivation for 72 hrs by serial dilution technique; assay type: functional; settings: ATCC 6275, 72 h; method in brief: as §4
# Aspergillus flavus [27] = test: Antifungal activity against Aspergillus flavus ATCC 9643 incubated for 72 hrs followed by serial sub-cultivation for 72 hrs by serial dilution technique; assay type: functional; settings: ATCC 9643, 72 h; method in brief: as §4
# Talaromyces funiculosus [28] = test: Antifungal activity against Penicillium funiculosum ATCC 36839 incubated for 72 hrs followed by serial sub-cultivation for 72 hrs by serial dilution technique; assay type: functional; settings: ATCC 36839, 72 h; method in brief: as §4
# Penicillium ochrochloron [29] = test: Antifungal activity against Penicillium ochrochloron ATCC 9112 incubated for 72 hrs followed by serial sub-cultivation for 72 hrs by serial dilution technique; assay type: functional; settings: ATCC 9112, 72 h; method in brief: as §4
# Trichoderma viride [30] = test: Antifungal activity against Trichoderma viride IAM 5061 incubated for 72 hrs followed by serial sub-cultivation for 72 hrs by serial dilution technique; assay type: functional; settings: IAM 5061, 72 h; method in brief: as §4
# Candida albicans [31] = test: Antifungal activity against Candida albicans isolated from human incubated for 72 hrs followed by serial sub-cultivation for 72 hrs by serial dilution technique; assay type: functional; method in brief: as §4
# Pseudomonas aeruginosa [32] = test: Ratio of ampicillin MIC to compound MIC for Pseudomonas aeruginosa ATCC 27853; assay type: functional
# Aspergillus ochraceus [33] = test: Ratio of bifonazole to compound for Aspergillus ochraceus ATCC 12066; assay type: functional
# Aspergillus niger [34] = test: Ratio of bifonazole to compound for Aspergillus niger ATCC 6275; assay type: functional
# Talaromyces funiculosus [35] = test: Ratio of bifonazole to compound for Penicillium funiculosum ATCC 36839; assay type: functional
# Penicillium ochrochloron [36] = test: Ratio of bifonazole to compound for Penicillium ochrochloron ATCC 9112; assay type: functional
# Trichoderma viride [37] = test: Ratio of bifonazole to compound for Trichoderma viride IAM 5061; assay type: functional
# Candida albicans [38] = test: Ratio of bifonazole to compound for Candida albicans isolated from human; assay type: functional
# Aspergillus ochraceus [39] = test: Ratio of ketoconazole to compound for Aspergillus ochraceus ATCC 12066; assay type: functional
# Aspergillus fumigatus [40] = test: Ratio of ketoconazole to compound for Aspergillus fumigatus isolated from human; assay type: functional
# Penicillium ochrochloron [41] = test: Ratio of ketoconazole to compound for Penicillium ochrochloron ATCC 9112; assay type: functional
# Candida albicans [42] = test: Ratio of ketoconazole to compound for Candida albicans isolated from human; assay type: functional
# Aspergillus ochraceus [43] = test: Antifungal activity against Aspergillus ochraceus after 72 hrs by serial dilution technique
structure (smiles),measurement,setting,value
CNc1nc(C)c(C(=O)/C=C/c2cccc(C)c2)s1,MIC,Staphylococcus aureus [1],73.5 µM
same,MIC,Bacillus cereus [2],73.5 µM
same,MIC,Micrococcus flavus [3],73.5 µM
same,MIC,Listeria monocytogenes [4],110 µM
same,MIC,Pseudomonas aeruginosa [5],73.5 µM
same,MIC,Salmonella typhimurium [6],73.5 µM
same,MIC,Escherichia coli [7],55.1 µM
same,MIC,Enterococcus faecalis [8],55.1 µM
same,MBC,Staphylococcus aureus [9],110 µM
same,MBC,Bacillus cereus [10],91.9 µM
same,MBC,Micrococcus flavus [11],91.9 µM
same,MBC,Listeria monocytogenes [12],110 µM
same,MBC,Pseudomonas aeruginosa [13],91.9 µM
same,MBC,Salmonella typhimurium [14],91.9 µM
same,MBC,Escherichia coli [15],73.5 µM
same,MBC,Enterococcus faecalis [16],73.5 µM
same,MIC,Aspergillus ochraceus [17],36.8 µM
same,MIC,Aspergillus niger [18],37.8 µM
same,MIC,Aspergillus flavus [19],36.8 µM
same,MIC,Talaromyces funiculosus [20],36.8 µM
same,MIC,Penicillium ochrochloron [21],36.8 µM
same,MIC,Trichoderma viride [22],36.8 µM
same,MIC,Candida albicans [23],55.1 µM
same,MFC,Aspergillus ochraceus [24],73.5 µM
same,MFC,Aspergillus fumigatus [25],73.5 µM
same,MFC,Aspergillus niger [26],73.5 µM
same,MFC,Aspergillus flavus [27],91.9 µM
same,MFC,Talaromyces funiculosus [28],73.5 µM
same,MFC,Penicillium ochrochloron [29],73.5 µM
same,MFC,Trichoderma viride [30],73.5 µM
same,MFC,Candida albicans [31],73.5 µM
same,Ratio,Pseudomonas aeruginosa [32],10
same,Ratio,Aspergillus ochraceus [33],10
same,Ratio,Aspergillus niger [34],10
same,Ratio,Talaromyces funiculosus [35],10
same,Ratio,Penicillium ochrochloron [36],10
same,Ratio,Trichoderma viride [37],10
same,Ratio,Candida albicans [38],10
same,Ratio,Aspergillus ochraceus [39],10
same,Ratio,Aspergillus fumigatus [40],10
same,Ratio,Penicillium ochrochloron [41],10
same,Ratio,Candida albicans [42],10
same,MIC,Aspergillus ochraceus [43],36.8 µM
